# ChEMBL document CHEMBL4732217, “Design, synthesis, biological evaluation, and docking studies of novel (imidazol-5-yl)pyrimidine-based derivatives as dual BRAF/p38α inhibitors” (Eur J Med Chem, 2021)
# Biological target: T1, Mitogen-activated protein kinase 14 (Homo sapiens, UniProt Q16539)
# Assay: Potency index, ratio of PP2 IC50 to compound IC50 for inhibition of P38 alpha (unknown origin)
# Conditions: not given
# T1 sequence (Q16539 whole entry): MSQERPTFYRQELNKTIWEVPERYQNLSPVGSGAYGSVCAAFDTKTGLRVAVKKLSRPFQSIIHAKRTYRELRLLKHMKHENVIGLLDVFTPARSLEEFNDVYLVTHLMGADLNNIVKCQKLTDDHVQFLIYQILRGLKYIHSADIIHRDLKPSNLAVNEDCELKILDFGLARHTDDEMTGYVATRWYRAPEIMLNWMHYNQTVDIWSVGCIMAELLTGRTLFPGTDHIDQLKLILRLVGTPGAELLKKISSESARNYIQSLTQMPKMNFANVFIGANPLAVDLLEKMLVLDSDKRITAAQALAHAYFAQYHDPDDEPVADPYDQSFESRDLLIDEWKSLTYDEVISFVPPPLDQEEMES
row,SMILES,Ratio IC50
1,O=S(=O)(NCCCNc1nccc(-c2[nH]c(-c3ccccc3)nc2-c2ccc(F)c(O)c2)n1)c1ccc(O)cc1,49.8

# Biological target: T1, Mitogen-activated protein kinase 14
# Assay: Inhibition of p38 alpha (unknown origin) at 10 uM using Ser/Thr 15 as substrate incubated for 1 hr in presence of ATP by Z'-Lyte assay relative to control
# Conditions: not given
# How it was run: (§1)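 Run by a commercial kinase profiling service at 100 µM ATP. Single-point screening was followed by 5-point titration (1 nM, 10 nM, 100 nM, 1 µM, 10 µM) for IC50.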
row,SMILES,inhibition [%]
1,O=S(=O)(NCCCNc1nccc(-c2[nH]c(-c3ccccc3)nc2-c2ccc(F)c(O)c2)n1)c1ccc(F)cc1,91.4
2,COc1cc(-c2nc(-c3ccccc3)[nH]c2-c2ccnc(NCCCNS(=O)(=O)c3cccc(F)c3)n2)ccc1F,82.7
3,O=S(=O)(NCCCNc1nccc(-c2[nH]c(-c3ccccc3)nc2-c2ccc(F)c(O)c2)n1)c1ccccc1,87
4,O=S(=O)(NCCCNc1nccc(-c2[nH]c(-c3ccccc3)nc2-c2ccc(F)c(O)c2)n1)c1cccc2ccccc12,79.8
5,COc1cc(-c2nc(-c3ccccc3)[nH]c2-c2ccnc(NCCCNS(=O)(=O)c3ccc(F)cc3)n2)ccc1F,84.1
6,COc1cc(-c2nc(-c3ccccc3)[nH]c2-c2ccnc(NCCCNS(=O)(=O)c3ccc(Cl)cc3)n2)ccc1Cl,52.1
7,O=S(=O)(NCCCNc1nccc(-c2[nH]c(-c3ccccc3)nc2-c2ccc(Cl)c(O)c2)n1)c1ccc(Br)cc1,73.7
8,COc1ccc(S(=O)(=O)NCCCNc2nccc(-c3[nH]c(-c4ccccc4)nc3-c3ccc(Cl)c(OC)c3)n2)cc1,54.6
9,O=S(=O)(NCCCNc1nccc(-c2[nH]c(-c3ccccc3)nc2-c2ccc(F)c(O)c2)n1)c1ccc(O)cc1,92.8

# System: not listed separately
# Assay: Inhibition of LPS stimulated TNF-alpha production in mouse RAW264.7 macrophages at 10 uM preincubated for 1 hr followed by LPS stimulation and measured after 24 hrs by EIA relative to control
# Type: functional
# Conditions: time 25 hrs
# How it was run: (§2)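 RAW 264.7 macrophages plated at 2 × 10⁵ cells per well and left overnight. Pretreated 1 h with compound, then stimulated 24 h with lipopolysaccharide. TNF-α in culture supernatant measured by EIA. BAY 11-7082 reference tested at 0.5, 1.0, 5.0 and 10.0 µM. Values are means ± S.D.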
row,SMILES,inhibition at 10 µM [%]
1,O=S(=O)(NCCCNc1nccc(-c2[nH]c(-c3ccccc3)nc2-c2ccc(F)c(O)c2)n1)c1ccc(O)cc1,96.4

# Biological target: T1, Mitogen-activated protein kinase 14
# Assay: Inhibition of p38 alpha (unknown origin) using Ser/Thr 15 as substrate incubated for 1 hr in presence of ATP by Z'-Lyte assay
# Conditions: not given
row,SMILES,IC50 [µM]
1,O=S(=O)(NCCCNc1nccc(-c2[nH]c(-c3ccccc3)nc2-c2ccc(F)c(O)c2)n1)c1ccccc1,0.21
2,O=S(=O)(NCCCNc1nccc(-c2[nH]c(-c3ccccc3)nc2-c2ccc(F)c(O)c2)n1)c1ccc(O)cc1,0.085

# System: not listed separately
# Assay: Inhibition of LPS stimulated TNF-alpha production in mouse RAW264.7 macrophages at 1 uM preincubated for 1 hr followed by LPS stimulation and measured after 24 hrs by EIA relative to control
# Type: functional
# Conditions: time 25 hrs
# How it was run: as §2
row,SMILES,inhibition at 1 µM [%]
1,O=S(=O)(NCCCNc1nccc(-c2[nH]c(-c3ccccc3)nc2-c2ccc(F)c(O)c2)n1)c1ccc(O)cc1,85.2

# Biological target: Serine/threonine-protein kinase B-raf (Homo sapiens, UniProt P15056, V600E)
# Assay: Inhibition of BRAF V600E mutant (unknown origin) using Ser/Thr 03 as substrate after 1 hr in presence of ATP by Z'-LYTE assay
# Conditions: not given
# Chain of Serine/threonine-protein kinase B-raf (P15056 2-766 V600E limits assumed): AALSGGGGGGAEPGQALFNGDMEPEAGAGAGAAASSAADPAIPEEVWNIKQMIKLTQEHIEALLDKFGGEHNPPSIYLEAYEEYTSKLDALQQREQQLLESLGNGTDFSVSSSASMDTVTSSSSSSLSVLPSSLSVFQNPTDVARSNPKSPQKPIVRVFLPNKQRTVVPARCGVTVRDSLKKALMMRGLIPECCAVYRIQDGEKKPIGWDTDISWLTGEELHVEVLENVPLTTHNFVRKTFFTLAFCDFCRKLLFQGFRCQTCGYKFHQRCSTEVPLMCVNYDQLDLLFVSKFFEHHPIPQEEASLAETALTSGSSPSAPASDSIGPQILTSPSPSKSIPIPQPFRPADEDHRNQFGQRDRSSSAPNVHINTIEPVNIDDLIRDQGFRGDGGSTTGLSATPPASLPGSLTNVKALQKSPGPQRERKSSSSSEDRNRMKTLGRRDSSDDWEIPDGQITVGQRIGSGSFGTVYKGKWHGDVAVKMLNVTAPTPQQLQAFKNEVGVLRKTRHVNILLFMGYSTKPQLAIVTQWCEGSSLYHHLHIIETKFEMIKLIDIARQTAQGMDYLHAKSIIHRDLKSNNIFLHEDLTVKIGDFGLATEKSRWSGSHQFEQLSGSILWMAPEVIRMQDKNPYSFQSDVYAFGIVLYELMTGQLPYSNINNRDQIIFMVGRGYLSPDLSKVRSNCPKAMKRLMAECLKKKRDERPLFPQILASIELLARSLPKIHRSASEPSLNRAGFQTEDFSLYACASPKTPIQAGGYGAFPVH
row,SMILES,IC50 [µM]
1,O=S(=O)(NCCCNc1nccc(-c2[nH]c(-c3ccccc3)nc2-c2ccc(F)c(O)c2)n1)c1ccccc1,0.00562
2,O=S(=O)(NCCCNc1nccc(-c2[nH]c(-c3ccccc3)nc2-c2ccc(Cl)c(O)c2)n1)c1ccc(Br)cc1,0.0218
3,O=S(=O)(NCCCNc1nccc(-c2[nH]c(-c3ccccc3)nc2-c2ccc(F)c(O)c2)n1)c1ccc(O)cc1,0.00249

# System: not listed separately
# Assay: Selectivity index, ratio of IC50 for human IOSE-80PC cells to IC50 for human LOX IMVI cells
# Conditions: not given
# How it was run: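 IC50 against IOSE-80PC normal ovarian epithelial cells (MTT, 5-dose) divided by IC50 against LOX-IMVI melanoma cells (MTT, 24 h compound exposure, means of duplicate experiments ± S.D.).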
row,SMILES,Ratio IC50
1,COc1cc(-c2nc(-c3ccccc3)[nH]c2-c2ccnc(NCCCNS(=O)(=O)c3cccc(F)c3)n2)ccc1F,> 11.1

# System: RAW264.7
# Assay: Potency index, ratio of BAY 11-7082 IC50 to compound IC50 for inhibition of LPS stimulated TNF-alpha production in mouse RAW264.7 macrophages
# Type: functional
# Conditions: not given
row,SMILES,Ratio IC50
1,O=S(=O)(NCCCNc1nccc(-c2[nH]c(-c3ccccc3)nc2-c2ccc(F)c(O)c2)n1)c1ccc(O)cc1,53.8

# System: not listed separately
# Assay: Inhibition of LPS stimulated TNF-alpha production in mouse RAW264.7 macrophages preincubated for 1 hr followed by LPS stimulation and measured after 24 hrs by EIA
# Type: functional
# Conditions: not given
# How it was run: as §2
row,SMILES,IC50 [µM]
1,O=S(=O)(NCCCNc1nccc(-c2[nH]c(-c3ccccc3)nc2-c2ccc(F)c(O)c2)n1)c1ccc(O)cc1,0.0963

# System: Serine/threonine-protein kinase B-raf (Homo sapiens), P15056 [V600E]
# Assay: Potency index, ratio of staurosporine IC50 to compound IC50 for inhibition of BRAF V600E mutant (unknown origin)
# Conditions: not given
# Chain of Serine/threonine-protein kinase B-raf (Homo sapiens), P15056 [V600E] (P15056 whole entry V600E): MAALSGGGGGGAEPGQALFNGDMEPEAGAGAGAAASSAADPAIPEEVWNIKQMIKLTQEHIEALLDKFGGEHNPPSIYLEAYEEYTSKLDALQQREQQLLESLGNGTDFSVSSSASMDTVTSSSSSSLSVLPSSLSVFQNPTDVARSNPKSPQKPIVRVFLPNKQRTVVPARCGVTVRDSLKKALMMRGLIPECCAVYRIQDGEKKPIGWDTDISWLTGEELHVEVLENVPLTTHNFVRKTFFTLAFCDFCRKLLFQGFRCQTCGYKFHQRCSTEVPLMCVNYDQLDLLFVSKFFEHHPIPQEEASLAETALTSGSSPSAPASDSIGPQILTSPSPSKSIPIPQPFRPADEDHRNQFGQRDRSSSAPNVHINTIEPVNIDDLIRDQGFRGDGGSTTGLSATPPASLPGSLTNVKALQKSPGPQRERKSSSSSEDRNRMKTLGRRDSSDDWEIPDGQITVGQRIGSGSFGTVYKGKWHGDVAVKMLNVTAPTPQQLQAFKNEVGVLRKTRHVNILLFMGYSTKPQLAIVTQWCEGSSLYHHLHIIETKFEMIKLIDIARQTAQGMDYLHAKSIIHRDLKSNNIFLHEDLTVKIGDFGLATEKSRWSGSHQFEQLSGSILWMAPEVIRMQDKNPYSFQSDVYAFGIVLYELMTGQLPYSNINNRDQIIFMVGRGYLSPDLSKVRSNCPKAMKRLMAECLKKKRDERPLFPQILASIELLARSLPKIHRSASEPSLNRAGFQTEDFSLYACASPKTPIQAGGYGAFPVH
row,SMILES,Ratio IC50
1,O=S(=O)(NCCCNc1nccc(-c2[nH]c(-c3ccccc3)nc2-c2ccc(F)c(O)c2)n1)c1ccc(O)cc1,12.7

# System: Serine/threonine-protein kinase B-raf (Homo sapiens), P15056 [V600E]
# Assay: Inhibition of BRAF V600E mutant (unknown origin) at 10 uM using Ser/Thr 03 as substrate after 1 hr in presence of ATP by Z'-LYTE assay relative to control
# Conditions: not given
# How it was run: as §1
row,SMILES,inhibition [%]
1,O=S(=O)(NCCCNc1nccc(-c2[nH]c(-c3ccccc3)nc2-c2ccc(F)c(O)c2)n1)c1ccc(F)cc1,97
2,COc1cc(-c2nc(-c3ccccc3)[nH]c2-c2ccnc(NCCCNS(=O)(=O)c3cccc(F)c3)n2)ccc1F,72.5
3,O=S(=O)(NCCCNc1nccc(-c2[nH]c(-c3ccccc3)nc2-c2ccc(F)c(O)c2)n1)c1ccccc1,98.4
4,O=S(=O)(NCCCNc1nccc(-c2[nH]c(-c3ccccc3)nc2-c2ccc(F)c(O)c2)n1)c1cccc2ccccc12,99.8
5,COc1cc(-c2nc(-c3ccccc3)[nH]c2-c2ccnc(NCCCNS(=O)(=O)c3ccc(F)cc3)n2)ccc1F,80.1
6,COc1cc(-c2nc(-c3ccccc3)[nH]c2-c2ccnc(NCCCNS(=O)(=O)c3ccc(Cl)cc3)n2)ccc1Cl,85.1
7,O=S(=O)(NCCCNc1nccc(-c2[nH]c(-c3ccccc3)nc2-c2ccc(Cl)c(O)c2)n1)c1ccc(Br)cc1,97.3
8,COc1ccc(S(=O)(=O)NCCCNc2nccc(-c3[nH]c(-c4ccccc4)nc3-c3ccc(Cl)c(OC)c3)n2)cc1,91.1
9,O=S(=O)(NCCCNc1nccc(-c2[nH]c(-c3ccccc3)nc2-c2ccc(F)c(O)c2)n1)c1ccc(O)cc1,101

# System: LOX IMVI
# Assay: cells
# Type: functional, cell-based
# Conditions: Homo sapiens, 24 h
row,SMILES,IC50 [µM]
1,O=S(=O)(NCCCNc1nccc(-c2[nH]c(-c3ccccc3)nc2-c2ccc(F)c(O)c2)n1)c1ccc(F)cc1,19.2
2,COc1cc(-c2nc(-c3ccccc3)[nH]c2-c2ccnc(NCCCNS(=O)(=O)c3cccc(F)c3)n2)ccc1F,0.9
3,O=S(=O)(NCCCNc1nccc(-c2[nH]c(-c3ccccc3)nc2-c2ccc(F)c(O)c2)n1)c1ccccc1,9.58
4,O=S(=O)(NCCCNc1nccc(-c2[nH]c(-c3ccccc3)nc2-c2ccc(F)c(O)c2)n1)c1cccc2ccccc12,3.71
5,COc1cc(-c2nc(-c3ccccc3)[nH]c2-c2ccnc(NCCCNS(=O)(=O)c3ccc(F)cc3)n2)ccc1F,3.96
6,COc1cc(-c2nc(-c3ccccc3)[nH]c2-c2ccnc(NCCCNS(=O)(=O)c3ccc(Cl)cc3)n2)ccc1Cl,60.9
7,O=S(=O)(NCCCNc1nccc(-c2[nH]c(-c3ccccc3)nc2-c2ccc(Cl)c(O)c2)n1)c1ccc(Br)cc1,15.5
8,COc1ccc(S(=O)(=O)NCCCNc2nccc(-c3[nH]c(-c4ccccc4)nc3-c3ccc(Cl)c(OC)c3)n2)cc1,1.8
9,O=S(=O)(NCCCNc1nccc(-c2[nH]c(-c3ccccc3)nc2-c2ccc(F)c(O)c2)n1)c1ccc(O)cc1,13.9

# System: not listed separately
# Assay: Cytotoxicity against human IOSE-80PC cells assessed as reduction in cell viability incubated for 24 hrs by MTT assay
# Type: cell-based, IOSE80pc
# Conditions: not given
# How it was run: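 Human ovarian epithelial IOSE-80PC cells grown in RPMI 1640 with FBS and penicillin-streptomycin, seeded at 1 × 10⁵/mL, exposed to a range of compound concentrations in 5-dose mode. Viability read by MTT; IC50 derived.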
row,SMILES,IC50 [µM]
1,COc1cc(-c2nc(-c3ccccc3)[nH]c2-c2ccnc(NCCCNS(=O)(=O)c3cccc(F)c3)n2)ccc1F,> 10
